Test results taken from ChEMBL document CHEMBL3745654, “N-Alkylated arylsulfonamides of (aryloxy)ethyl piperidines: 5-HT(7) receptor selectivity versus multireceptor profile” (Bioorg Med Chem, 2016).
Activity calls are given as the source filed them. The calls are words filed in the database; no cut-off is given here.

Legend:
[1] = target: 5-hydroxytryptamine receptor 7 (Homo sapiens, UniProt P34969); experiment: Displacement of [3H]-5-CT from human 5-HT7B receptor expressed in HEK293 cells incubated for 1 hr; assay type: cell-based
How it was run: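 Membranes from HEK293 cells stably expressing human 5-HT7b receptor, with [3H]-5-CT (39.2 Ci/mmol). Buffer: 50 mM Tris-HCl, 4 mM MgCl2, pargyline, 0.1% ascorbate. Incubation 1 h at 37 °C, then rapid filtration and counting of filter radioactivity. Non-specific binding defined with 5-HT. Triplicates at 7–8 concentrations (10^-11 to 10^-4 M). Ki by Cheng–Prusoff.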

[2] = target: T1, 5-hydroxytryptamine receptor 1A (Homo sapiens, UniProt P08908); experiment: Displacement of [3H]-8-OH-DPAT from human 5-HT1A receptor expressed in HEK293 cells incubated for 1 hr; assay type: cell-based
T1 sequence (P08908 whole entry): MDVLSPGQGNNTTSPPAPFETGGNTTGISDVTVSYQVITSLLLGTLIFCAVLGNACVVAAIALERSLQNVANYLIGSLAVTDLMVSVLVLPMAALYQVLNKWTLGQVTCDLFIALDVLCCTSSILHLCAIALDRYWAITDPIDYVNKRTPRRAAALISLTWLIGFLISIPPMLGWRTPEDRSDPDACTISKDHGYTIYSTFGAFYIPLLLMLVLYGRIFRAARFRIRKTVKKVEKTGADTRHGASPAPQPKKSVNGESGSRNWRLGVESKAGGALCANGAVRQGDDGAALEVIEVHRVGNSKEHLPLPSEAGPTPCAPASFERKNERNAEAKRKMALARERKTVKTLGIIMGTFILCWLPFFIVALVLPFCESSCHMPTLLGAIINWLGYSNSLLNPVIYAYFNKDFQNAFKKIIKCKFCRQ
How it was run: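 Membranes from HEK293 cells stably expressing human 5-HT1A receptor, with [3H]-8-OH-DPAT (187 Ci/mmol). Buffer: 50 mM Tris-HCl, 0.1 mM EDTA, 4 mM MgCl2, pargyline, 0.1% ascorbate. Incubation 1 h at room temperature, then filtration. Non-specific binding defined with 5-HT. Triplicates at 7–8 concentrations. Ki by Cheng–Prusoff.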

[3] = target: 5-hydroxytryptamine receptor 2A (Homo sapiens, UniProt P28223); experiment: Displacement of [3H]-ketanserin from human 5-HT2A receptor expressed in HEK293 cells incubated for 1 hr; assay type: cell-based
How it was run: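 Membranes from HEK293 cells stably expressing human 5-HT2A receptor, with [3H]-ketanserin (66.9 Ci/mmol). Incubation 1 h at 37 °C, then rapid filtration and counting. Triplicates at 7–8 concentrations (10^-11 to 10^-4 M). Ki by Cheng–Prusoff; means of at least three experiments.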

D(2) dopamine receptor = D(2) dopamine receptor (Homo sapiens, UniProt P14416); experiment: Displacement of [3H]-Raclopride from human dopamine D2L receptor expressed in HEK293 cells incubated for 1 hr; assay type: cell-based
How it was run: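 Membranes from HEK293 cells stably expressing human D2L receptor, with [3H]-raclopride (74.4 Ci/mmol). Buffer: Tris-HCl, EDTA, MgCl2, 120 mM NaCl, 5 mM KCl, 1.5 mM CaCl2, ascorbate. Incubation 1 h at 37 °C, then filtration. Non-specific binding defined with (+)butaclamol. Triplicates at 7–8 concentrations (10^-11 to 10^-4 M). Ki by Cheng–Prusoff.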

[4] = Intrinsic clearance in mouse liver microsomes at 20 uM at pH 7.4 incubated for 15 mins by UPLC/MS analysis in presence of NADPH; assay type: ADME; details: read-out: CLH
[5] = Half life in mouse liver microsomes at 20 uM at pH 7.4 incubated for 15 mins by UPLC/MS analysis in presence of NADPH; assay type: ADME
How it was run: (§1)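 Compound (20 µM) incubated with mouse liver microsomes (0.2 mg/ml) in 100 mM potassium phosphate, pH 7.4, 37 °C. Reaction started with NADPH-regenerating system; blank without NADPH run in parallel. Sampling at 5, 15, 30 and 60 min (some to 120 min), in duplicate. Levallorphan internal standard; UPLC/MS quantitation. t1/2 from ln % remaining vs time.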

[6] = Metabolic stability in mouse liver microsomes assessed as retention time of compound at 20 uM at pH 7.4 incubated for 15 mins by UPLC/MS analysis in presence of NADPH; assay type: ADME; details: pH 7.4, 0.25 h; how it was run: as §1
[7] = Drug metabolism in mouse liver microsomes assessed as retention time of hydroxylated metabolite at 20 uM at pH 7.4 incubated for 15 mins by UPLC/MS analysis in presence of NADPH; assay type: ADME; details: pH 7.4, 0.25 h; how it was run: as §1
[8] = Drug metabolism in mouse liver microsomes assessed as retention time of N-dealkylated metabolite at 20 uM at pH 7.4 incubated for 15 mins by UPLC/MS analysis in presence of NADPH; assay type: ADME; details: pH 7.4, 0.25 h; how it was run: as §1
Mus musculus [9] = experiment: Antidepressant-like activity in Swiss albino mouse assessed as reduction in immobility time at 10 mg/kg, ip dosed 30 mins before test measured after 6 mins by forced swim test; assay type: functional, organism-based
How it was run: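 Male Swiss albino mice (22–26 g), 7–12/group, used once; drug suspended in 1% aqueous Tween 80 just before use, given ip 30 min before test. Blind observer. 6-min swim in a glass cylinder (25 × 10 cm) with 10 cm of water at 23–25 °C. Immobility timed over the final 4 min. Data as mean ± SEM; one-way ANOVA, then Bonferroni vs vehicle.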

Mus musculus [10] = experiment: Toxicity in Swiss albino mouse assessed as effect on spontaneous locomotor activity at 10 mg/kg, ip dosed 30 mins before test measured after 2 to 6 mins; assay type: organism-based; details: in vivo
How it was run: (§2)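 Swiss albino mice given reference drug ip 30 min before testing (citalopram in water; SB-269970 suspended in 1% aqueous Tween 80). Ambulation counted from 2 to 6 min in individual cages by activity monitor.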

Mus musculus [11] = experiment: Antidepressant-like activity in Swiss albino mouse assessed as reduction in immobility time at 1.25 mg/kg, ip dosed 30 mins before test measured after 6 mins by forced swim test; assay type: functional, organism-based
How it was run: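 Male Swiss albino mice (22–26 g), 7–12/group, used once; drug in distilled water, given ip 30 min before test. Observer blind to treatment. Mice swam 6 min in a glass cylinder (25 cm high, 10 cm diameter) holding 10 cm of water at 23–25 °C. Immobility (floating, only small head-keeping movements) was timed over the last 4 min. One-way ANOVA, then Bonferroni vs vehicle.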

Mus musculus [12] = experiment: Toxicity in Swiss albino mouse assessed as effect on spontaneous locomotor activity at 1.25 mg/kg, ip dosed 30 mins before test measured after 2 to 6 mins; assay type: organism-based; details: in vivo; how it was run: as §2

5-hydroxytryptamine receptor 7, sequence (P34969 whole entry): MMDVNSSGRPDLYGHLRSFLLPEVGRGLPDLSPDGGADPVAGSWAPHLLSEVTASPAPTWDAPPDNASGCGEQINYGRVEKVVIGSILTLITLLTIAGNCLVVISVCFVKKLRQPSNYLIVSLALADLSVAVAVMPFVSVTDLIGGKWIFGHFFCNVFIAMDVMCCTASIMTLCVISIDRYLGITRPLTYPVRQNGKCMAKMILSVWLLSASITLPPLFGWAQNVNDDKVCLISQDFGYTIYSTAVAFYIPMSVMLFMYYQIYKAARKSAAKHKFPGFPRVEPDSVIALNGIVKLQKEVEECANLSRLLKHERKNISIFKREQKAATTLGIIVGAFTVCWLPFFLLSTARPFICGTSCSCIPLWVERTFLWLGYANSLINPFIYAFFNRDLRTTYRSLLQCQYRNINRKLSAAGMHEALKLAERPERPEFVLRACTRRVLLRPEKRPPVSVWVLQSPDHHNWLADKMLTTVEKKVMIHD
D(2) dopamine receptor, sequence (P14416 whole entry): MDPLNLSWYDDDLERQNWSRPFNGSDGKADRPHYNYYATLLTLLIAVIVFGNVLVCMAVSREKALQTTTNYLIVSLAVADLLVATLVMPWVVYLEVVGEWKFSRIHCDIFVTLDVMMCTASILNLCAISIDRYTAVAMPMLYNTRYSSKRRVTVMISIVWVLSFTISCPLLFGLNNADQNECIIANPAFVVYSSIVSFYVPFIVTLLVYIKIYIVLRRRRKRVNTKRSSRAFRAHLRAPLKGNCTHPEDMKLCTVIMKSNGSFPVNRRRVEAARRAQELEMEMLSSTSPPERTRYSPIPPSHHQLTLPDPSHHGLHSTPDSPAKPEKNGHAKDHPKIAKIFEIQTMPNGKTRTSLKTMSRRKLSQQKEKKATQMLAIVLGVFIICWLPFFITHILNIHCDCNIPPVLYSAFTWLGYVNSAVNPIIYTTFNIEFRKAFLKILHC
5-hydroxytryptamine receptor 2A, sequence (P28223 whole entry): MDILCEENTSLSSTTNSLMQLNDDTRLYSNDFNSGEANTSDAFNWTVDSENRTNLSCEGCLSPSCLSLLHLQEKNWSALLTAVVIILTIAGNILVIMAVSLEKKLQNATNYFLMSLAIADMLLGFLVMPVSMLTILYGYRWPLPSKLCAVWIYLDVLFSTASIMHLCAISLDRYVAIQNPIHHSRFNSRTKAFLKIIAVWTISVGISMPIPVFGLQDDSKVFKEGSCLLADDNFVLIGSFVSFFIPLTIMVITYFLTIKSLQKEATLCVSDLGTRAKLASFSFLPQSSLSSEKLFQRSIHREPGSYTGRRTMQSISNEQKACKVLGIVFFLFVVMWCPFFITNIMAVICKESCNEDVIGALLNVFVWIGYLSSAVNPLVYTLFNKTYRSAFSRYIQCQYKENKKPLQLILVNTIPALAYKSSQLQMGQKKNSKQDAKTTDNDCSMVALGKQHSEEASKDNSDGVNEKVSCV

SMILES | Ki [1] | Ki [2] | Ki [3] | Ki (D(2) dopamine receptor) | further results
CC(C)c1ccccc1OCCN1CCC(N(C)S(=O)(=O)c2cccc(F)c2)CC1 | 18 nM | 190 nM | 230 nM | 45 nM | –
CN(C1CCN(CCOc2ccccc2-c2ccccc2)CC1)S(=O)(=O)c1ccccc1 | 100 nM | 62 nM | 42 nM | 52 nM | –
CC(C)c1ccccc1OCCN1CCC(N(C)S(=O)(=O)c2ccccc2)CC1 | 9 nM | 140 nM | 264 nM | 60 nM | –
CN(C1CCN(CCOc2ccccc2C(C)(C)C)CC1)S(=O)(=O)c1ccccc1 | 70 nM | 2350 nM | 1250 nM | 360 nM | –
CN(C1CCN(CCOc2ccccc2C(C)(C)C)CC1)S(=O)(=O)c1ccc(F)cc1 | 58 nM | 9050 nM | 1070 nM | 324 nM | –
CC(C)c1ccccc1OCCN1CCC(N(C)S(=O)(=O)c2cnn(C)c2)CC1 | 10 nM | 346 nM | 121 nM | 46 nM | –
Cn1cc(S(=O)(=O)NC2CCN(CCOc3ccccc3C(C)(C)C)CC2)cn1 | – | – | – | – | microsomal CLint at 20 µM [4]: > 200 µL/min/mg; half-life at 20 µM [5]: < 20 min; Retention_time [6]: 4.72 min; Retention_time [7]: 3.62 min
CC(C)c1ccccc1OCCN1CCC(N(CC2CC2)S(=O)(=O)c2ccc(F)cc2)CC1 | 28 nM | 249 nM | 413 nM | 20 nM | –
Cn1cc(S(=O)(=O)NC2CCN(CCOc3ccccc3-c3ccccc3)CC2)cn1 | – | – | – | – | Retention_time [8]: 3.85 min; microsomal CLint at 20 µM [4]: > 200 µL/min/mg; half-life at 20 µM [5]: < 20 min; Retention_time [6]: 4.45 min
CC(C)(C)c1ccccc1OCCN1CCC(N(CC2CC2)S(=O)(=O)c2ccc(F)cc2)CC1 | 53 nM | 14000 nM | 1330 nM | 160 nM | –
CC1CCN(CC[C@H]2CCCN2S(=O)(=O)c2cccc(O)c2)CC1 | – | – | – | – | Activity (Mus musculus [9]): Active; Activity (Mus musculus [10]): Non-toxic
O=S(=O)(c1ccc(F)cc1)N(CC1CC1)C1CCN(CCOc2ccccc2-c2ccccc2)CC1 | 18 nM | 342 nM | 70 nM | 37 nM | –
CC(C)c1ccccc1OCCN1CCC(N(CC2CC2)S(=O)(=O)c2cnn(C)c2)CC1 | 56 nM | 214 nM | 378 nM | 18 nM | –
CC(C)c1ccccc1OCCN1CCC(N(C)S(=O)(=O)c2ccc(F)cc2)CC1 | 13 nM | 180 nM | 382 nM | 50 nM | –
CN(C1CCN(CCOc2ccccc2C(C)(C)C)CC1)S(=O)(=O)c1cccc(F)c1 | 68 nM | 4510 nM | 1930 nM | 290 nM | –
CC(C)c1ccccc1OCCN1CCC(N(CC2CC2)S(=O)(=O)c2cccc(F)c2)CC1 | 56 nM | 158 nM | 429 nM | 15 nM | –
CN(C)CCCC1(c2ccc(F)cc2)OCc2cc(C#N)ccc21 (stereo not drawn) [CITALOPRAM] | – | – | – | – | Activity (Mus musculus [11]): Active; Activity (Mus musculus [12]): Non-toxic
CN(C1CCN(CCOc2ccccc2-c2ccccc2)CC1)S(=O)(=O)c1ccc(F)cc1 | 5 nM | 30 nM | 69 nM | 54 nM | –
